Screening results from PubChem.
Shown are actives, neighbours in structure and some others; about 2.5% of the full set was active somewhere.
Pemphigus Ab inh: inhibitors of pemphigus antibody binding to DSG3, primary screen, biochemical, bead-based, flow cytometry, scFv-GFP | DSG3-coupled beads, scFv-anti-DSG3-GFP binding; active compounds read low | AID 588358, 2011 | Desmoglein-3 (Homo sapiens), P32926 | binding (percent of control), % at 10 µM | hit rate 0.48% among 310,000;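 active = binding more than 3 SD below its plate's average and above zero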;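 note: hits lower antibody fragment binding to DSG3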
TRPC4 agonist: activators of mouse TRPC4 channel, primary screen, Fluo4 calcium, HEK293 TRPC4beta/mu-opioid cells | Short transient receptor potential channel 4 (Mus musculus), Q9QUQ5 | Fluo4 calcium fluorescence; active compounds read high | hit rate 0.49% among 310,000 | B-score at 10 µM;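 active = B-score above 5 SD of library B-scores, and initial fluorescence ratio not above library mean plus 5 SD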;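 note: positive B-score marks a calcium rise read as TRPC4 activation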
Target sequence (Q9QUQ5 whole entry, looked up): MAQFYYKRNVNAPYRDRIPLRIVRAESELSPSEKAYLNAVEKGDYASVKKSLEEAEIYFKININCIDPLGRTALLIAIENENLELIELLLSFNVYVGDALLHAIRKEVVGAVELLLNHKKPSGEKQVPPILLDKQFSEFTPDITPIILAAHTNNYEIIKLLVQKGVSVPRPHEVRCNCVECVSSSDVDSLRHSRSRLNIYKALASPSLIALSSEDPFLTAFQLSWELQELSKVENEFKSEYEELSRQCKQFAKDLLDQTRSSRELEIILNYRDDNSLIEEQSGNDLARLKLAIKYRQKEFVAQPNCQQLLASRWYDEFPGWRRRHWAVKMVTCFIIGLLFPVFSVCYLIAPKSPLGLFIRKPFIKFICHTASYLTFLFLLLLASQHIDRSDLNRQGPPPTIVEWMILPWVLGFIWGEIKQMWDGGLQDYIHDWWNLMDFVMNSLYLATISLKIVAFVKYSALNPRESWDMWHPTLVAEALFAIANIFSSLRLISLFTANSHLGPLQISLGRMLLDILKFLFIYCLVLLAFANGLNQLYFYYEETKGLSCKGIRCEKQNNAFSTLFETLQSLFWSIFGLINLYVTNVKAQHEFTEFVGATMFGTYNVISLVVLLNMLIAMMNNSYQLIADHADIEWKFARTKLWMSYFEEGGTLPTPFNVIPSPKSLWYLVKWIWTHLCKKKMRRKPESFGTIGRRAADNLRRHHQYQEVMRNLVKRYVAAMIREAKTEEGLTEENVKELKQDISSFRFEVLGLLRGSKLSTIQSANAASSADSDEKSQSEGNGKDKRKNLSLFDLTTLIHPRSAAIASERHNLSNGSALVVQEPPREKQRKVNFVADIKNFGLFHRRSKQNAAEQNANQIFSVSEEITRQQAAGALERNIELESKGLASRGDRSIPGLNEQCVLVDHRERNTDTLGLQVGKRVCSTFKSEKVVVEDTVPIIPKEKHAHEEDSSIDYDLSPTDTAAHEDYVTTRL
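Incubation: 45 min room-temperature Fluo4 loading, 110 s read / System: HEK293 cells stably co-expressing mouse TRPC4beta and mu-opioid receptor / Signal: Fluo4 fluorescence, kinetic / Control set: buffer (low) and maximal DAMGO (high) / Measure: integrated baseline-normalised fluorescence ratio, converted to per-well B score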
TRPC6 activator: mouse TRPC6 channel activators, primary screen, cell-based, HEK293, membrane potential dye | AID 2550, 2010 | HEK293-TRPC6 membrane potential dye fluorescence; active compounds read high | hit rate 0.13% among 310,000 | B-score at 10 µM | Short transient receptor potential channel 6 (Mus musculus), Q61143;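 active = B-score of the integrated fluorescence ratio above library mean plus 3 SD, and starting fluorescence ratio within library mean plus 5 SD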;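 note: higher score means more depolarization so channel activation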
TRPC4 inh: inhibitors of mouse TRPC4 channel, primary screen, Fluo4 calcium, HEK293 TRPC4beta/mu-opioid cells; hit rate 0.39% among 300,000; DAMGO-evoked Fluo4 calcium flux; active compounds read low; B-score at 10 µM; AID 2247, 2010;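 active = B-score over 3 SD under the library average, no early fluorescence shift, positive overall ratio signal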
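Assay system: TRPC4beta/mu-opioid receptor HEK293 cell line; compound dosing: single concentration per test compound; detection: Fluo4 Ca2+ flux fluorescence; evaluation: per-well B score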
TRPC4 potent: positive allosteric modulators of TRPC4, primary screen, cell-based, mouse TRPC4beta, HEK293 mu-opioid, Fluo-4 calcium; AID 2227, 2009; hit rate 0.42% among 310,000; B-score at 10 µM; DAMGO EC20, Fluo-4 Ca2+ flux; active compounds read high;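 active = B-score of calcium response area above 5 SD of library B-scores, with initial fluorescence ratio within 5 SD of library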
TRPC6 inhibitor: mouse TRPC6 channel inhibitors, primary screen, cell-based, HEK293, membrane potential dye; Short transient receptor potential channel 6 (Mus musculus), Q61143; ACh-evoked depolarization; active compounds read low; B-score at 10 µM; hit rate 1.1% among 310,000; AID 2553, 2010;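 active = B-score under library mean minus 3 SD, initial fluorescence not abnormally high, positive integrated signal ratio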;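 note: B-score derived from integrated fluorescence ratio over the kinetic read; more negative B-score means stronger inhibition of depolarization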
TRPC4 sel inh 2: second check of whether TRPC6 inhibitors also affect mouse TRPC4; shares compounds with TRPC6 inhibitor; HEK293 TRPC4/MOR, membrane potential dye fluorescence; channel activated by saturating DAMGO dose; inhibition, % at 10 µM; hit rate 42% among 920; AID 2776;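 active = compounds whose fluorescence signal differed from control wells by over 3 SD, either direction, in both duplicate plates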
TRPC4 spec: mouse TRPC4 modulation by TRPC6 hits, confirmation, selectivity assay for TRPC6 inhibitor project, cell-based, HEK293 TRPC4/mu-opioid, membrane potential dye. hit rate 61% among 920. shares compounds with TRPC6 inhibitor. activity change, negative = inhibition, % at 10 µM. membrane potential fluorescence. AID 2777, 2010;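 active = rise or fall in signal beyond 3 SD of buffer-only wells in both replicate plates, either sign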;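 note: integrated kinetic ratio of fluorescence range over baseline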
HEK293 MPD ctr 2-1: nonspecific membrane potential effects, parental HEK293, confirmation, counter-screen for TRPC6 inhibitor project, cell-based, second counter screen; parental HEK293 membrane potential dye fluorescence; maximal acetylcholine challenge after compound addition; shares compounds with TRPC6 inhibitor; hit rate 31% among 920; signal change vs control, % at 10 µM;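 active = membrane potential signal moving either way by over 3 SD of the maximum-effect control, in both duplicate plates, meaning non-specific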
HEK293 MPD ctr-1: membrane potential modulation in parental HEK293, confirmation, counter-screen for TRPC6 inhibitor project, cell-based | hit rate 60% among 920 | membrane potential signal change, % at 10 µM | parental HEK293 membrane potential dye fluorescence | shares compounds with TRPC6 inhibitor | AID 2780, 2010;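 active = membrane potential signal shifting up or down by more than 3 SD of buffer-only wells, on both duplicate plates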
HEK293 MPD ctr-2: parental HEK293 membrane potential modulation, confirmation, counter-screen for TRPC6 modulator project, cell-based. shares compounds with TRPC6 inhibitor. membrane potential dye fluorescence. membrane potential signal change, % at 10 µM. hit rate 51% among 2,400. AID 488924, 2010;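 active = membrane potential signal moves up or down beyond 5 SD from buffer-only wells, on both duplicate plates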
HEK293 MPD ctr 2-2: parental HEK293 nonspecific activity of TRPC6 modulators, second screen; shares compounds with TRPC6 inhibitor; hit rate 14% among 2,400; AID 488926; inhibition, % at 10 µM; membrane potential dye fluorescence; after compound, maximal acetylcholine stimulation;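 active = membrane potential signal drops by more than 5 SD from the mean control signal, in both duplicate plates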
TRPC4 ctr mod: TRPC4 modulation by TRPC6 hit compounds, confirmation, selectivity assay for TRPC6 modulator project, cell-based, HEK293 TRPC4/mu-opioid, membrane potential dye, mouse; shares compounds with TRPC6 inhibitor; membrane potential fluorescence; percent change from control (negative = decrease, positive = increase), % at 10 µM; AID 488927, 2010; hit rate 69% among 2,400;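 active = membrane potential signal moved up or down beyond 5 SD of buffer control wells, in both duplicate plates, actives on both sides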
TRPC4 ctr inh 2: second selectivity test of TRPC6 modulators against mouse TRPC4; hit rate 55% among 2,400; inhibition, % at 10 µM; shares compounds with TRPC6 inhibitor; HEK293 TRPC4/mu-opioid, membrane potential dye fluorescence; stimulated with maximal-effect DAMGO;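 active = drop in membrane potential signal beyond 5 SD of the control wells in both duplicate plates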;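 note: TRPC4 counter screen for TRPC6 hits run under conditions tuned for TRPC6 not TRPC4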
TRPC6 inh conf: mouse TRPC6 channel inhibitors, confirmation, HEK293 cells, membrane potential dye, duplicate. shares compounds with TRPC6 inhibitor. inhibition, % at 10 µM. hit rate 43% among 3,300. ACh-evoked depolarization;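 active = fluorescence ratio falls more than 5 SD below the full-stimulation control mean, in both duplicate runs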;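 note: integrated fluorescence ratio of peak minus minimum over baseline after agonist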
TRPC6 act confirm: mouse TRPC6 channel activators, confirmation, HEK293 cells, membrane potential dye, duplicate; shares compounds with TRPC6 inhibitor; HEK293-TRPC6 membrane potential dye fluorescence, FDSS; activation, % at 10 µM; hit rate 11% among 2,800;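 active = ratio signal rise beyond 5 SD above unstimulated control wells' mean, seen in both duplicate runs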
Each line names hits and unclear results; the compound was inactive in the other large screens (follow-up assays come after a bar, where shown).

Cc1nc(NS(=O)(=O)c2ccccc2)sc1NC(=O)Nc1ccc(Cl)cc1	none
CCCCC[n+]1cccc2c3ccccc3ccc21	TRPC6 inhibitor -9.2 | HEK293 MPD ctr-2 -238% | HEK293 MPD ctr 2-2 inactive | TRPC4 ctr mod -39% | TRPC4 ctr inh 2 66% | TRPC6 inh conf 58% | TRPC6 act confirm inactive
CC(NC(=O)c1ccc(N)cc1)c1ccccc1 (configuration not stated)	none
Nc1ccc(O)c2c1C(=O)c1ccccc1C2=O	TRPC6 inhibitor -8.2 | HEK293 MPD ctr-2 -85% | HEK293 MPD ctr 2-2 inactive | TRPC4 ctr mod -40% | TRPC4 ctr inh 2 66% | TRPC6 inh conf 42% | TRPC6 act confirm inactive
NC(=O)c1ccsc1NC(=O)COC(=O)c1ccccn1	none (no result: TRPC4 agonist, TRPC6 activator, TRPC4 inh, TRPC4 potent, TRPC6 inhibitor)
COc1ccc(CCNC(=O)c2cc3c(=O)n4ccccc4nc3n(CCN3CCOCC3)c2=N)cc1	TRPC6 inhibitor -5.72 | HEK293 MPD ctr-2 inactive | HEK293 MPD ctr 2-2 inactive | TRPC4 ctr mod 74.0% | TRPC4 ctr inh 2 86.5% | TRPC6 inh conf inactive | TRPC6 act confirm inactive
CN(C)c1ccc(N=Nc2cccc3ccoc23)cc1	TRPC6 inhibitor -5.8 | HEK293 MPD ctr-2 inactive | HEK293 MPD ctr 2-2 inactive | TRPC4 ctr mod inactive | TRPC4 ctr inh 2 41% | TRPC6 inh conf inactive | TRPC6 act confirm inactive
